Peptide text beside a SMILES is read from it. * marks the point of attachment. Hydrocinnamoyl = O=C(CCc1ccccc1)*; Undecanoyl = CCCCCCCCCCC(=O)*; Nicotinoyl = O=C(c1cccnc1)*; NHBn = c1ccc(CN*)cc1; NHNH2 = NN*
Species: Rattus norvegicus
Assay: Inhibition of rat recombinant Rab geranylgeranyltransferase at 100 uM in presence of canine Rab7 and rat REP1 NBD-FPP based continuous fluorimetric assay
Method in brief: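 Continuous fluorometric assay in 96/384-well format: 3 μM Rab7, 3 μM REP1, 9 μM NBD-FPP and 400 nM RabGGTase, with or without inhibitor. […] IC50 was calculated from three independent measurements.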

SMILES | inhibition
CC[C@H](C)[C@H](NC(=O)[C@H](Cc1ccccc1)NC(=O)c1cccnc1)C(=O)N[C@@H](CCCNC(=N)N)C(=O)O (Nicotinoyl-Phe-Ile-Arg-OH) | 119%
CC[C@H](C)[C@H](NC(=O)c1ccc(-c2ccccc2)cc1)C(=O)N[C@@H](C(=O)N[C@@H](CCC(N)=O)C(N)=O)C(C)C | 89%
CCCCCCCCCCC(=O)N[C@@H](Cc1c[nH]cn1)C(=O)N[C@@H](Cc1c[nH]cn1)C(=O)N[C@@H](CO)C(N)=O (Undecanoyl-His-His-Ser-NH2) | 81%
O=C(/C=C/c1ccc(F)cc1)N[C@@H](CO)C(=O)N[C@@H](Cc1ccccc1)C(=O)N[C@@H](CO)C(=O)NC1CCCCC1 | 86%
O=C(N[C@@H](CO)C(=O)N[C@@H](Cc1ccccc1)C(=O)N[C@@H](CO)C(=O)Nc1ccc(F)cc1F)C(Br)C(Br)c1ccc(F)cc1 (some centres undefined) | 94%
NC(=O)CC[C@H](NC(=O)[C@H](Cc1ccccc1)NC(=O)CNC(=O)CCc1ccccc1)C(N)=O (Hydrocinnamoyl-Gly-Phe-Gln-NH2) | 103%
CC(C)C[C@H](NC(=O)[C@H](COC(C)(C)C)NC(=O)[C@H](Cc1ccccc1)NC(=O)c1ccc(-c2ccccc2)cc1)C(=O)OCCCl | 87%
CC[C@H](C)[C@H](NC(=O)c1ccc(-c2ccccc2)cc1)C(=O)N[C@@H](C(=O)N[C@@H](CCC(N)=O)C(=O)Nc1cccc(Br)n1)C(C)C | 106%
CCCCCCCCCCC(=O)N[C@@H](Cc1c[nH]cn1)C(=O)N[C@@H](Cc1c[nH]cn1)C(=O)N[C@@H](CO)C(=O)N(C)CCc1ccccn1 | 47%
CCCCCCCCCCCOc1ccc(C(=O)N[C@@H](Cc2c[nH]cn2)C(=O)N[C@@H](Cc2ccc(O)cc2)C(=O)N[C@@H](Cc2ccccc2)C(=O)N2CCOCC2)cc1 | 87%
CCCCCc1ccc(/C=C/C(=O)N[C@H](Cc2cnc[nH]2)C(=O)N[C@@H](Cc2ccc(O)cc2)C(=O)N[C@@H](Cc2ccccc2)C(=O)O)cc1 | 17%
COC(=O)[C@H](Cc1ccccc1)NC(=O)CNC(=O)[C@@H]1CCCN1C(=O)/C=C/c1ccccc1 | 89%
CCCCCCCCCCCCCCCC(=O)N[C@@H](Cc1ccc(O)cc1)C(=O)N[C@@H](Cc1ccc(O)cc1)C(=O)N[C@@H](Cc1ccc(O)cc1)C(=O)NCCCn1ccnc1 | 85%
C[C@H](NC(=O)c1coc(-c2ccccc2)n1)C(=O)NCC(=O)N[C@@H](Cc1ccc(O)cc1)C(=O)Nc1ccc(F)cc1F | 83%
CC[C@H](C)[C@H](NC(=O)c1ccc(-c2ccccc2)cc1)C(=O)N[C@@H](C(=O)N[C@@H](CCC(N)=O)C(=O)OC)C(C)C | 94%
NNC(=O)[C@H](CO)NC(=O)CNC(=O)[C@H](CO)NC(=O)CCc1ccccc1 (Hydrocinnamoyl-Ser-Gly-Ser-NHNH2) | 94%
O=C(/C=C/c1ccc(F)cc1)N[C@@H](CO)C(=O)N[C@@H](Cc1ccccc1)C(=O)N[C@@H](CO)C(=O)Nc1ccc(F)cc1F | 92%
O=C(/C=C/c1ccc(F)cc1)N[C@@H](CO)C(=O)N[C@@H](Cc1ccccc1)C(=O)N[C@@H](CO)C(=O)NCc1ccccc1 | 100%
CCCCCCCCCCC(=O)N[C@@H](Cc1c[nH]cn1)C(=O)N[C@@H](Cc1ccccc1)C(=O)N[C@@H](Cc1ccc(O)cc1)C(=O)N(C)OC | 76%
CCCCCCCCCCCCCC(=O)N[C@@H](Cc1ccc(O)cc1)C(=O)N[C@@H](Cc1ccc(O)cc1)C(=O)N[C@@H](Cc1ccc(O)cc1)C(=O)NC1CCCCC1 | 93%

SMILES | inhibition
CCC(C)OC(=O)[C@H](CCC(N)=O)NC(=O)[C@H](Cc1ccccc1)NC(=O)[C@@H](NC(=O)/C=C/c1ccccc1)[C@@H](C)O (some centres undefined) | 87%
COC(=O)[C@H](CCC(N)=O)NC(=O)[C@H](Cc1ccccc1)NC(=O)[C@@H](NC(=O)/C=C/c1ccccc1)[C@@H](C)O | 92%
C[C@@H](NC(=O)CCc1ccccc1)C(=O)N[C@@H](Cc1ccccc1)C(=O)N[C@@H](CCC(N)=O)C(=O)O | 111%
CCCCCCCCCCC(=O)N[C@@H](Cc1ccc(O)cc1)C(=O)N[C@@H](Cc1cnc[nH]1)C(=O)N[C@@H](Cc1ccc(O)cc1)C(=O)NCCCn1ccnc1 | 32%
CCCCCCCCCCCOc1ccc(C(=O)N[C@@H](Cc2ccc(O)cc2)C(=O)N[C@@H](Cc2ccc(O)cc2)C(=O)N[C@@H](Cc2ccc(O)cc2)C(=O)NCc2ccc(F)cc2F)cc1 | 99%
CCCCOC(=O)[C@H](Cc1ccc(O)cc1)NC(=O)CNC(=O)[C@H](Cc1ccc(O)cc1)NC(=O)c1ccc(F)cc1 | 76%
COc1ccc(C[C@@H](C(=O)N(C)[C@@H](Cc2ccccc2)C(=O)O)N(C)C(=O)[C@@H](Cc2ccc(O)cc2)NC(=O)CCc2ccccc2)cc1 | 46%
C=CCCCOC(=O)[C@H](CCC(N)=O)NC(=O)[C@H](Cc1ccccc1)NC(=O)[C@H](C)NC(=O)CCc1ccccc1 | 75%
COC(=O)[C@H](Cc1ccccc1)NC(=O)[C@H](Cc1ccccc1)NC(=O)[C@H](CC(C)C)NC(=O)/C=C/c1ccccc1 | -2%
COC(=O)[C@H](CC(C)C)NC(=O)[C@H](CO)NC(=O)[C@H](Cc1ccccc1)NC(=O)/C=C/c1ccc(F)cc1 | 57%
CCCCCCCCCCOc1ccc(C(=O)N[C@@H](Cc2c[nH]cn2)C(=O)N[C@@H](Cc2c[nH]cn2)C(=O)N[C@@H](CO)C(=O)O)cc1 | 74%
CCC(C)OC(=O)[C@H](CCC(N)=O)NC(=O)[C@H](Cc1ccccc1)NC(=O)[C@@H](C)NC(=O)CCc1ccccc1 (some centres undefined) | 83%
CCCCCCCCCCC(=O)N[C@@H](Cc1ccc(O)cc1)C(=O)N[C@@H](Cc1c[nH]cn1)C(=O)N[C@@H](Cc1c[nH]cn1)C(=O)Nc1ccccn1 | 64%
O=C(N[C@@H](Cc1ccc(O)cc1)C(=O)N[C@@H](Cc1ccc(O)cc1)C(=O)N[C@@H](Cc1ccc(O)cc1)C(=O)NCc1ccccc1)c1ccc(F)cc1F | 70%
CC(C)C[C@H](NC(=O)[C@H](COC(C)(C)C)NC(=O)[C@H](Cc1ccccc1)NC(=O)/C=C/c1ccc(F)cc1)C(=O)O | 103%
COC(=O)[C@H](CC(C)C)NC(=O)[C@H](CO)NC(=O)[C@H](Cc1ccccc1)NC(=O)c1ccc(-c2ccccc2)cc1 | 94%
CCCCCCCCCCCCCC(=O)N[C@@H](Cc1ccc(O)cc1)C(=O)N[C@@H](Cc1ccc(O)cc1)C(=O)N[C@@H](Cc1ccc(O)cc1)C(=O)N(C)OC | 89%
C[C@@H](O)[C@H](NC(=O)/C=C/c1ccccc1)C(=O)N[C@@H](Cc1ccccc1)C(=O)N[C@@H](CCC(N)=O)C(N)=O | 78%
CC[C@H](C)[C@H](NC(=O)CCc1ccc(F)cc1)C(=O)N[C@@H](C)C(=O)N[C@@H](CCC(N)=O)C(=O)NNc1ccccc1 | 81%
COC(=O)NNC(=O)[C@H](CCC(=O)O)NC(=O)[C@H](NC(=O)[C@@H]1CCCN1C(=O)c1ccc([N+](=O)[O-])c(NC(C)=O)c1)C(C)C | 101%

SMILES | inhibition
COc1ccc(C[C@@H](C(=O)N(C)[C@@H](Cc2ccccc2)C(=O)N2CCC(C(N)=O)CC2)N(C)C(=O)[C@@H](Cc2ccc(O)cc2)NC(=O)OCc2ccc([N+](=O)[O-])cc2)cc1 | 75%
CCCCCCCCCCCC(=O)N[C@@H](Cc1ccc(O)cc1)C(=O)N[C@@H](Cc1c[nH]cn1)C(=O)N[C@@H](Cc1c[nH]cn1)C(=O)N(C)CCc1ccccn1 | 54%
CCCCCCCCCCCOc1ccc(C(=O)N[C@@H](Cc2c[nH]cn2)C(=O)N[C@@H](Cc2ccc(O)cc2)C(=O)N[C@@H](Cc2ccccc2)C(=O)N(C)CCc2ccccn2)cc1 | 101%
CC[C@H](C)[C@H](NC(=O)CCc1ccc(F)cc1)C(=O)N[C@@H](C)C(=O)N[C@@H](CCC(N)=O)C(=O)Nc1cccc(Br)n1 | 92%
NC(=O)CC[C@H](NC(=O)[C@H](Cc1ccccc1)NC(=O)[C@H](CO)NC(=O)CCc1ccccc1)C(=O)NCc1ccccc1 (Hydrocinnamoyl-Ser-Phe-Gln-NHBn) | 87%
CCCCCCCCCCCOc1ccc(C(=O)N[C@@H](Cc2ccc(O)cc2)C(=O)N[C@@H](Cc2ccc(O)cc2)C(=O)N[C@@H](Cc2ccc(O)cc2)C(=O)OCCCl)cc1 | 107%
CCCCCCCCCCC(=O)N[C@@H](Cc1c[nH]cn1)C(=O)N[C@@H](Cc1ccccc1)C(=O)N[C@@H](Cc1ccc(O)cc1)C(=O)OCCN | 61%
CCCCCCCCCCCOc1ccc(C(=O)N[C@@H](Cc2ccc(O)cc2)C(=O)N[C@@H](Cc2ccc(O)cc2)C(=O)N[C@@H](Cc2ccc(O)cc2)C(=O)NCC(O)CO)cc1 (some centres undefined) | 90%
C[C@H](NC(=O)[C@@H](NC(=O)c1ccc(-c2ccccc2)cc1)[C@@H](C)O)C(=O)N[C@@H](CCC(=O)O)C(=O)O | 96%
O=C(CNC(=O)[C@@H]1CCCN1C(=O)/C=C/c1ccccc1)N[C@@H](Cc1ccccc1)C(=O)O | 71%
NCCOC(=O)[C@H](Cc1ccc(O)cc1)NC(=O)CNC(=O)[C@H](Cc1c[nH]cn1)NC(=O)OCc1ccccc1 | 101%
CC(C)C[C@H](NC(=O)[C@H](CO)NC(=O)[C@H](Cc1ccccc1)NC(=O)/C=C/c1ccc(F)cc1)C(=O)NNc1ccccc1 | 95%
CCCCCCCCCCCCCCCC(=O)N[C@@H](Cc1ccc(O)cc1)C(=O)N[C@@H](Cc1ccc(O)cc1)C(=O)N[C@@H](Cc1ccc(O)cc1)C(=O)NCc1ccc(F)cc1F | 92%
COC(=O)[C@H](CC(C)C)NC(=O)[C@H](COC(C)(C)C)NC(=O)[C@H](Cc1ccccc1)NC(=O)c1ccc(-c2ccccc2)cc1 | 84%
CCCCCCCCCCC(=O)N[C@@H](Cc1c[nH]cn1)C(=O)N[C@@H](Cc1c[nH]cn1)C(=O)N[C@@H](CO)C(=O)NCCCCN | 75%
CCCCCCCCCCC(=O)N[C@@H](CC1=NCN=C1)C(=O)N[C@@H](Cc1c[nH]cn1)C(=O)N[C@@H](Cc1ccc(O)cc1)C(=O)Nc1ccccc1N | 74%
CCCCCCCCCCCOc1ccc(C(=O)N[C@@H](Cc2ccc(O)cc2)C(=O)N[C@@H](Cc2ccc(O)cc2)C(=O)N[C@@H](Cc2ccc(O)cc2)C(=O)N(C)OC)cc1 | 75%
CC[C@H](C)[C@H](NC(=O)c1ccc(-c2ccccc2)cc1)C(=O)N[C@@H](C(=O)N[C@@H](CCC(N)=O)C(=O)OCCCl)C(C)C | 89%
O=C(CNC(=O)[C@H](Cc1c[nH]cn1)NC(=O)OCc1ccccc1)N[C@@H](Cc1ccc(O)cc1)C(=O)c1nc2ccccc2[nH]1 | 66%
